Test results from ChEMBL document CHEMBL3232844, “Synthesis and structure activity relationships of schweinfurthin indoles” (2014).

What was measured:
Format in all cases: functional
[1] = system: HL-60(TB); test: Cytotoxicity against human HL-60(TB) cells
Outline: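 Tested within the NCI 60-cell-line screen, with GI50 as the read-out. Values are the average of two independent experiments. The lowest concentration tested was 10 nM.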

[2] = system: K562; test: Cytotoxicity against human K562 cells
Outline: (§1)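 Tested in a 60-cell-line human tumor panel screen; the read-out is growth inhibition, reported as GI50 for each cell line.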

[3] = system: MOLT-4; test: Cytotoxicity against human MOLT4 cells; outline: as §1
[4] = system: A549; test: Cytotoxicity against human A549 cells; outline: as §1
[5] = Cytotoxicity against human EKVX cells; outline: as §1
[6] = system: NCI-H226; test: Cytotoxicity against human NCI-H226 cells; outline: as §1
[7] = system: NCI-H23; test: Cytotoxicity against human NCI-H23 cells; outline: as §1
[8] = system: HCC 2998; test: Cytotoxicity against human HCC2998 cells; outline: as §1
[9] = system: HCT-116; test: Cytotoxicity against human HCT116 cells; outline: as §1
[10] = Cytotoxicity against human HCT15 cells; outline: as §1
[11] = system: HT-29; test: Cytotoxicity against human HT-29 cells; outline: as §1
[12] = system: KM12; test: Cytotoxicity against human KM12 cells; outline: as §1
[13] = system: SF-268; test: Cytotoxicity against human SF268 cells; outline: as §1
[14] = system: SF-295; test: Cytotoxicity against human SF295 cells; outline: as §1
[15] = system: SF-539; test: Cytotoxicity against human SF539 cells; outline: as §1
[16] = system: SNB-75; test: Cytotoxicity against human SNB75 cells
Outline: (§2)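 Cell line run as part of the 60-cell-line screening panel; growth inhibition was reported as a GI50 for each line.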

[17] = system: U-251; test: Cytotoxicity against human U251 cells; outline: as §2
[18] = system: LOX IMVI; test: Cytotoxicity against human LOXIMVI cells; outline: as §1
[19] = system: M14; test: Cytotoxicity against human M14 cells; outline: as §1
[20] = system: MDA-MB-435; test: Cytotoxicity against human MDA-MB-435 cells; outline: as §1
[21] = system: NCI-H460; test: Cytotoxicity against human NCI-H460 cells; outline: as §1
[22] = system: SK-MEL-2; test: Cytotoxicity against human SK-MEL-2 cells; outline: as §1
[23] = Cytotoxicity against human UACC257 cells; outline: as §2
[24] = system: IGROV-1; test: Cytotoxicity against human IGROV1 cells; outline: as §1
[25] = Cytotoxicity against human OVCAR3 cells; outline: as §1
[26] = Cytotoxicity against human OVCAR4 cells; outline: as §1
[27] = Cytotoxicity against human OVCAR5 cells; outline: as §1
[28] = Cytotoxicity against human OVCAR8 cells; outline: as §1
[29] = Cytotoxicity against human NCI-ADR-RES cells; outline: as §1
[30] = system: SK-OV-3; test: Cytotoxicity against human SKOV3 cells; outline: as §1
[31] = system: 786-0; test: Cytotoxicity against human 786-0 cells; outline: as §1
[32] = system: A498; test: Cytotoxicity against human A498 cells; outline: as §1
[33] = system: ACHN; test: Cytotoxicity against human ACHN cells; outline: as §1
[34] = system: CAKI-1; test: Cytotoxicity against human Caki1 cells; outline: as §1
[35] = system: RXF 393; test: Cytotoxicity against human RXF393 cells; outline: as §1
[36] = system: SN12C; test: Cytotoxicity against human SN12C cells; outline: as §1
[37] = system: TK-10; test: Cytotoxicity against human TK10 cells; outline: as §2
[38] = Cytotoxicity against human UO31 cells; outline: as §2
[39] = system: DU-145; test: Cytotoxicity against human DU145 cells; outline: as §1
[40] = system: MCF7; test: Cytotoxicity against human MCF7 cells; outline: as §1
[41] = system: MDA-MB-231; test: Cytotoxicity against human MDA-MB-231 cells; outline: as §1
[42] = system: BT-549; test: Cytotoxicity against human BT549 cells; outline: as §1
[43] = system: T47D; test: Cytotoxicity against human T47D cells; outline: as §2
[44] = read-out: pLC50 (the source's name) (converted)

## COc1cc(/C=C/c2cc(OC)c3ccn(C)c3c2)cc2c1O[C@]1(C)CC[C@@H](O)C(C)(C)[C@H]1C2
[1]
  GI50: 1.2 µM
[1]; [44]
  CC50: > 100 µM
[1]; read-out: pTGI (converted)
  TGI: 38.9 µM
[2]
  GI50: 1 µM
[2]; [44]
  CC50: > 100 µM
[2]; read-out: pTGI (converted)
  TGI: 33.1 µM
[3]
  GI50: 0.437 µM
[3]; [44]
  CC50: > 100 µM
[3]; read-out: pTGI (converted)
  TGI: 8.51 µM
[4]
  GI50: 1.91 µM
[4]; [44]
  CC50: > 100 µM
[4]; read-out: pTGI (converted)
  TGI: > 100 µM
[5]
  GI50: 1.58 µM
[5]; read-out: pTGI (converted)
  TGI: 49 µM
[6]
  GI50: 6.03 µM
[6]; read-out: pTGI (converted)
  TGI: > 100 µM
[7]
  GI50: 2.69 µM
[7]; [44]
  CC50: > 100 µM
[7]; read-out: pTGI (converted)
  TGI: 57.5 µM
[8]
  GI50: 5.25 µM
[8]; [44]
  CC50: 75.9 µM
[8]; read-out: pTGI (converted)
  TGI: 25.1 µM
[9]
  GI50: 1.23 µM
[9]; [44]
  CC50: 51.3 µM
[9]; read-out: pTGI (converted)
  TGI: 15.1 µM
[10]; HCT-15
  GI50: 1.15 µM
[10]; HCT-15, read-out: pLC50 (the source's name) (converted)
  CC50: 64.6 µM
[10]; HCT-15, read-out: pTGI (converted)
  TGI: 6.31 µM
[11]
  GI50: 1.26 µM
[11]; [44]
  CC50: 43.7 µM
[11]; read-out: pTGI (converted)
  TGI: 5.62 µM
[12]
  GI50: 2 µM
[12]; [44]
  CC50: 41.7 µM
[12]; read-out: pTGI (converted)
  TGI: 11.2 µM
[13]
  GI50: 2.09 µM
[13]; [44]
  CC50: > 100 µM
[13]; read-out: pTGI (converted)
  TGI: 69.2 µM
[14]; read-out: GI50
  GI50: 0.17 µM
[14]; read-out: pGI50 (converted)
  GI50: 0.17 µM
[14]; [44]
  CC50: 7.08 µM
[14]; read-out: pTGI (converted)
  TGI: 0.537 µM
[15]
  GI50: 0.214 µM
[15]; [44]
  CC50: 57.5 µM
[15]; read-out: pTGI (converted)
  TGI: 5.5 µM
[16]
  GI50: 0.363 µM
[16]; [44]
  CC50: > 100 µM
[16]; read-out: pTGI (converted)
  TGI: 11.5 µM
[17]
  GI50: 0.355 µM
[17]; [44]
  CC50: 69.2 µM
[17]; read-out: pTGI (converted)
  TGI: 15.5 µM
[18]
  GI50: 1.62 µM
[18]; [44]
  CC50: 79.4 µM
[18]; read-out: pTGI (converted)
  TGI: 17 µM
[19]
  GI50: 0.575 µM
[19]; [44]
  CC50: 45.7 µM
[19]; read-out: pTGI (converted)
  TGI: 16.6 µM
[20]
  GI50: 1.02 µM
[20]; [44]
  CC50: 91.2 µM
[20]; read-out: pTGI (converted)
  TGI: 20.9 µM
[21]
  GI50: 1.07 µM
[21]; [44]
  CC50: 61.7 µM
[21]; read-out: pTGI (converted)
  TGI: 12 µM
[22]
  GI50: 0.851 µM
[22]; [44]
  CC50: > 100 µM
[22]; read-out: pTGI (converted)
  TGI: 20.4 µM
[23]; UACC-257
  GI50: 2.45 µM
[23]; UACC-257, read-out: pLC50 (the source's name) (converted)
  CC50: > 100 µM
[23]; UACC-257, read-out: pTGI (converted)
  TGI: 35.5 µM
[24]
  GI50: 2.24 µM
[24]; [44]
  CC50: 95.5 µM
[24]; read-out: pTGI (converted)
  TGI: 45.7 µM
[25]; OVCAR-3
  GI50: 6.46 µM
[25]; OVCAR-3, read-out: pLC50 (the source's name) (converted)
  CC50: 57.5 µM
[25]; OVCAR-3, read-out: pTGI (converted)
  TGI: 23.4 µM
[26]; OVCAR-4
  GI50: 3.89 µM
[26]; OVCAR-4, read-out: pLC50 (the source's name) (converted)
  CC50: > 100 µM
[27]; OVCAR-5
  GI50: 4.57 µM
[27]; OVCAR-5, read-out: pLC50 (the source's name) (converted)
  CC50: > 100 µM
[27]; OVCAR-5, read-out: pTGI (converted)
  TGI: 38 µM
[28]; OVCAR-8
  GI50: 9.33 µM
[28]; OVCAR-8, read-out: pLC50 (the source's name) (converted)
  CC50: > 100 µM
[28]; OVCAR-8, read-out: pTGI (converted)
  TGI: > 100 µM
[29]
  GI50: 6.46 µM
[29]; [44]
  CC50: > 100 µM
[29]; read-out: pTGI (converted)
  TGI: > 100 µM
[30]
  GI50: 2.57 µM
  LC50: > 100 µM
[30]; read-out: pTGI (converted)
  TGI: > 100 µM
[31]
  GI50: 0.214 µM
  LC50 (concentration killing 50% of cells): > 100 µM
[31]; read-out: pTGI (converted)
  TGI: 2.4 µM
[32]
  GI50: 0.407 µM
[32]; [44]
  CC50: > 100 µM
[32]; read-out: pTGI (converted)
  TGI: 8.13 µM
[33]
  GI50: 1 µM
  LC50 (concentration killing 50% of cells): > 100 µM
[33]; read-out: pTGI (converted)
  TGI: 87.1 µM
[34]
  GI50: 0.692 µM
  LC50: > 100 µM
[34]; read-out: pTGI (converted)
  TGI: 4.79 µM
[35]
  GI50: 0.0447 µM
  LC50: 4.27 µM
[35]; read-out: pTGI (converted)
  TGI: 0.275 µM
[36]
  GI50: 6.03 µM
  LC50: > 100 µM
[36]; read-out: pTGI (converted)
  TGI: > 100 µM
[37]
  GI50: 3.16 µM
  LC50: > 100 µM
[37]; read-out: pTGI (converted)
  TGI: 93.3 µM
[38]; UO-31
  GI50: 0.501 µM
  LC50: > 100 µM
[38]; UO-31, read-out: pTGI (converted)
  TGI: 3.02 µM
[39]
  GI50: 2.45 µM
  LC50 (50% lethal concentration): > 100 µM
[39]; read-out: pTGI (converted)
  TGI: 66.1 µM
[40]
  GI50: 1.51 µM
  LC50: 66.1 µM
[40]; read-out: pTGI (converted)
  TGI: 14.5 µM
[41]
  GI50: 1.48 µM
  LC50: > 100 µM
[41]; read-out: pTGI (converted)
  TGI: 33.9 µM
[42]
  GI50: 2.82 µM
[42]; [44]
  CC50: > 100 µM
[42]; read-out: pTGI (converted)
  TGI: 30.9 µM
[43]
  GI50: 4.37 µM
[43]; [44]
  CC50: > 100 µM
[43]; read-out: pTGI (converted)
  TGI: 38.9 µM
